Measured values: ChEMBL document CHEMBL1268916, “Second generation 2-pyridyl biphenyl amide inhibitors of the hedgehog pathway” (Bioorg Med Chem Lett, 2010)
≈ marks a conversion by molar mass, not a printed value. Calls of active or inactive are those of the source. The rule behind the calls is not given here.

Assays:
Mus musculus [1] = experiment: Volume of distribution in Calu-6 cells xenografted nude mouse PK/PD model at 75 mg/kg, po bid for 5 days measured 4 hrs post last dose relative to untreated control; format: ADME, organism-based; set-up: dose 75 mg/kg, route oral; details: in vivo
[2] = Plasma concentration in Calu-6 cells xenografted nude mouse PK/PD model at 75 mg/kg, po bid for 5 days measured 4 hrs post last dose relative to untreated control; format: ADME, organism-based; set-up: dose 75 mg/kg, route oral
Procedure, shortened: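 Calu-6 tumor-bearing mice were dosed orally 75 mg/kg BID for five doses. Plasma was sampled 4 h after the last dose, at the same time as tumor harvest. Compound was given as free base or HCl salt, suspended in a methylcellulose/Tween or Labrafil-based vehicle.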

[3] = Volume of distribution at steady state in rat at 5 mg/kg, po or 1 mg/kg, iv; format: ADME, organism-based; details: in vivo, read-out: Vdss
Procedure, shortened: (§1)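 Male rats received the TFA salt as a solution. The IV dose was 1 mg/kg in 80% PEG or in 5% DMSO/5% cremophor. The oral dose was 5 mg/kg in 60–80% PEG.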

Cytochrome P450 2C9 = Cytochrome P450 2C9 (Homo sapiens, UniProt P11712); experiment: Inhibition of CYP2C9; format: ADME
[4] = Thermodynamic solubility at pH 1.0; format: physicochemical; details: buffer
Mus musculus [5] = experiment: Inhibition of Hedgehog signaling in Calu-6 cells xenografted nude mouse PK/PD model assessed as reduction in Gli1 mRNA expression at 75 mg/kg, po bid for 5 doses measured 4 hrs post last dose relative to untreated control; details: Calu-6, po
[6] = Inhibition of Hedgehog signaling in mouse S12 cells assessed as reduction in receptor-mediated Gli1 mRNA expression by reporter gene assay; format: cell-based
[7] = Inhibition of Hedgehog signaling in human HEPM cells assessed as reduction in receptor-mediated Gli1 mRNA expression by reporter gene assay; format: cell-based
[8] = Thermodynamic solubility at pH 6.5; format: physicochemical; details: buffer
Cytochrome P450 3A4 = Cytochrome P450 3A4 (Homo sapiens, UniProt P08684); experiment: Inhibition of CYP3A4; format: ADME
[9] = Clearance in rat at 5 mg/kg, po or 1 mg/kg, iv; format: ADME, organism-based; details: in vivo; procedure, shortened: as §1
Mus musculus [10] = experiment: Inhibition of Hedgehog signaling in Calu-6 cells xenografted nude mouse PK/PD model assessed as reduction in Gli1 mRNA expression at 75 mg/kg, po bid for 5 days measured 4 hrs post last dose relative to untreated control; format: functional; details: Calu-6, po, in the assay text read “for 5 doses” for “for 5 days”
Procedure, shortened: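 Nude mice bearing established Calu-6 tumors got 75 mg/kg by oral gavage BID for five doses. Tumors were harvested 4 h after the last dose. Stromal (murine) Gli1 mRNA was measured and expressed relative to vehicle-treated tumors. Compound was given as free base or HCl salt, suspended in a methylcellulose/Tween or Labrafil-based formulation.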

[11] = Plasma concentration in Calu-6 cells xenografted nude mouse PK/PD model at 25 mg/kg, po bid for 5 days measured 6 hrs post last dose relative to untreated control; format: ADME, organism-based; set-up: dose 25 mg/kg, route oral
Mus musculus [12] = experiment: Antitumor activity in mouse medulloblastoma allograft model harboring tumors with activating mutations in Hh pathway (Ptch+/-) assessed as complete regression of tumor volume at 5 mg/kg, po bid; format: functional, organism-based; set-up: dose 5 mg/kg
Procedure, shortened: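 Spontaneous medulloblastomas from Ptch+/- mice passaged subcutaneously in nude mice. Once tumors were established, mice were dosed twice daily for 20 days at 5 mg/kg BID. Tumor volume was followed over time.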

Mus musculus [13] = experiment: Inhibition of Hedgehog signaling in Calu-6 cells xenografted nude mouse PK/PD model assessed as reduction in Gli1 mRNA expression at 25 mg/kg, po bid for 5 days measured 4 hrs post last dose relative to untreated control; format: functional

Cytochrome P450 2C9, sequence (P11712 whole entry): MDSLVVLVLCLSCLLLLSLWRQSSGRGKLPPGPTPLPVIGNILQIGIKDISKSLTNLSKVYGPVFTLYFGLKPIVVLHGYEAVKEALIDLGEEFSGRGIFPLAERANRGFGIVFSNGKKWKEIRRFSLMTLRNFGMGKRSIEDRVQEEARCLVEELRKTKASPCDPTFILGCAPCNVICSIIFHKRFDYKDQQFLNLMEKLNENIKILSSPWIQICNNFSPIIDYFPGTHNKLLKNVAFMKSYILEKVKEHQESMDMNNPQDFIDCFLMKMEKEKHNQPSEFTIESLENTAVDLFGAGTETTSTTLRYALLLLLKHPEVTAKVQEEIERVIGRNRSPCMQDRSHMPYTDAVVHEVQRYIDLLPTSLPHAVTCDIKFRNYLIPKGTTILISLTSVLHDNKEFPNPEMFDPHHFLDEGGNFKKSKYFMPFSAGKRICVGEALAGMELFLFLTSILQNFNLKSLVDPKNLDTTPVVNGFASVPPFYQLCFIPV
Cytochrome P450 3A4, sequence (P08684 whole entry): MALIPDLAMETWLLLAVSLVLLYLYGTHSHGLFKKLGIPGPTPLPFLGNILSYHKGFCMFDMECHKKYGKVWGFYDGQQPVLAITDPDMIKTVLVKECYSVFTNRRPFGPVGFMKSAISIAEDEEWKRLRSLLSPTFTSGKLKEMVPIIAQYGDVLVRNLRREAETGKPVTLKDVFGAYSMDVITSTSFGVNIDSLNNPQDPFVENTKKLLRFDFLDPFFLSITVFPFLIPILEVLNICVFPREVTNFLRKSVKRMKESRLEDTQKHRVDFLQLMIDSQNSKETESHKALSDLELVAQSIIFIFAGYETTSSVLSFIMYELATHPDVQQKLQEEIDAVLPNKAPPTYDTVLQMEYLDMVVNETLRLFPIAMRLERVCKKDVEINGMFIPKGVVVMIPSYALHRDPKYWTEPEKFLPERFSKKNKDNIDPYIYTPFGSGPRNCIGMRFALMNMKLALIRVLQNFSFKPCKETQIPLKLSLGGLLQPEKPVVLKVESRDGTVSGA

Structure (SMILES)	Vd (Mus musculus [1])	concentration at 4 h [2]	Vd [3]	IC50 (Cytochrome P450 2C9)	solubility thermodynamic [4]	inhibition in vivo at 75 mg/kg (Mus musculus [5])	IC50 [6]	IC50 [7]	solubility thermodynamic [8]	IC50 (Cytochrome P450 3A4)	clearance [9]	inhibition in vivo at 75 mg/kg (Mus musculus [10])	concentration at 6 h [11]	inhibition (Mus musculus [12])	inhibition in vivo at 25 mg/kg (Mus musculus [13])
Cc1ncn(-c2ccc(C(=O)Nc3ccc(Cl)c(-c4ccccn4)c3)c(C)n2)n1	0.15 L/kg	150 µM	0.24 L/kg	> 20000 nM	900 µg/mL (≈ 2220 µM)	50%	67 nM	8 nM	6 µg/mL (≈ 14.8 µM)	> 20000 nM	0.7 mL/min/kg	–	–	–	–
NS(=O)(=O)c1ccc(C(=O)Nc2ccc(Cl)c(-c3ccccn3)c2)c(Cl)c1	–	–	–	> 20000 nM	–	–	35 nM	5 nM	–	> 20000 nM	–	–	–	–	–
O=C(NCc1ccccc1)c1ccc(C(=O)Nc2ccc(Cl)c(-c3ccccn3)c2)c(Cl)c1	–	–	–	1200 nM	–	–	7 nM	1 nM	–	> 20000 nM	–	–	–	–	–
CS(=O)(=O)Cc1ccc(C(=O)Nc2ccc(Cl)c(-c3ccccn3)c2)c(Cl)c1	–	0.3 µM	–	16000 nM	110 µg/mL (≈ 253 µM)	–	3 nM	1 nM	3 µg/mL (≈ 6.89 µM)	> 20000 nM	5.5 mL/min/kg	0%	–	–	–
CCN1CCN(c2ccc(C(=O)Nc3ccc(Cl)c(-c4ccccn4)c3)c(C)n2)CC1	–	–	–	> 20000 nM	–	–	160 nM	5 nM	–	> 20000 nM	–	–	–	–	–
CS(=O)(=O)c1ccc(C(=O)Nc2ccc(Cl)c(-c3ccccn3)c2)c(Cl)c1 [VISMODEGIB]	–	–	–	> 20000 nM	3500 µg/mL (≈ 8310 µM)	–	13 nM	3 nM	10 µg/mL (≈ 23.7 µM)	> 20000 nM	3.7 mL/min/kg	90%	–	–	–
CS(=O)(=O)Nc1ccc(C(=O)Nc2ccc(Cl)c(-c3ccccn3)c2)c(Cl)c1	–	2.2 µM	–	8000 nM	910 µg/mL (≈ 2090 µM)	25%	17 nM	2 nM	1 µg/mL (≈ 2.29 µM)	> 20000 nM	2.4 mL/min/kg	–	–	–	–
Cc1nc(NCC(C)C)ccc1C(=O)Nc1ccc(Cl)c(-c2ccccn2)c1	–	–	–	500 nM	–	–	53 nM	14 nM	–	19000 nM	–	–	–	–	–
O=C(Nc1ccc(Cl)c(-c2ccccn2)c1)c1ccc(-n2cncn2)nc1	–	–	1.4 L/kg	200 nM	4000 µg/mL (≈ 10600 µM)	–	47 nM	8 nM	8 µg/mL (≈ 21.2 µM)	200 nM	4 mL/min/kg	–	–	–	–
O=C(NCc1ccccn1)c1ccc(C(=O)Nc2ccc(Cl)c(-c3ccccn3)c2)c(Cl)c1	–	–	–	4500 nM	4300 µg/mL (≈ 9010 µM)	–	4 nM	0.4 nM	3 µg/mL (≈ 6.28 µM)	> 20000 nM	6.7 mL/min/kg	–	1.7 µM	Active	90%
O=C(Nc1ccc(Cl)c(-c2ccccn2)c1)c1ccc(C(=O)N2CCS(=O)(=O)CC2)cc1Cl	–	–	–	9000 nM	4300 µg/mL (≈ 8530 µM)	–	33 nM	5 nM	60 µg/mL (≈ 119 µM)	> 20000 nM	35 mL/min/kg	–	–	–	–
Cc1nc(C(F)(F)F)ccc1C(=O)Nc1ccc(Cl)c(-c2ccccn2)c1	–	15 µM	0.95 L/kg	> 20000 nM	1000 µg/mL (≈ 2550 µM)	–	42 nM	15 nM	2 µg/mL (≈ 5.1 µM)	> 20000 nM	4.5 mL/min/kg	40%	–	–	–
CC(=O)N1CCN(c2ccc(C(=O)Nc3ccc(Cl)c(-c4ccccn4)c3)c(C)n2)CC1	–	22 µM	0.38 L/kg	16000 nM	3200 µg/mL (≈ 7110 µM)	–	22 nM	5 nM	6 µg/mL (≈ 13.3 µM)	> 20000 nM	2 mL/min/kg	80%	–	–	–
Cc1nc(NCCO)ccc1C(=O)Nc1ccc(Cl)c(-c2ccccn2)c1	–	–	–	> 20000 nM	–	–	62 nM	23 nM	–	> 20000 nM	–	–	–	–	–
